Assay results published in ChEMBL document CHEMBL4385593, “Design, synthesis and biological evaluation of novel benzothiadiazine derivatives as potent PI3Kδ-selective inhibitors for treating B-cell-mediated malignancies” (Eur J Med Chem, 2019).

What was measured:
[1] = molecular target: PI3-kinase p110-alpha/p85-alpha (Homo sapiens, UniProt P42336); assay: Inhibition of His-tagged recombinant human full length PI3K p110alpha/p85alpha expressed in baculovirus expression system using lipid substrate incubated for 60 mins by kinase-Glo reagent based luminescence assay
PI3-kinase p110-alpha/p85-alpha, sequence (P27986 whole entry): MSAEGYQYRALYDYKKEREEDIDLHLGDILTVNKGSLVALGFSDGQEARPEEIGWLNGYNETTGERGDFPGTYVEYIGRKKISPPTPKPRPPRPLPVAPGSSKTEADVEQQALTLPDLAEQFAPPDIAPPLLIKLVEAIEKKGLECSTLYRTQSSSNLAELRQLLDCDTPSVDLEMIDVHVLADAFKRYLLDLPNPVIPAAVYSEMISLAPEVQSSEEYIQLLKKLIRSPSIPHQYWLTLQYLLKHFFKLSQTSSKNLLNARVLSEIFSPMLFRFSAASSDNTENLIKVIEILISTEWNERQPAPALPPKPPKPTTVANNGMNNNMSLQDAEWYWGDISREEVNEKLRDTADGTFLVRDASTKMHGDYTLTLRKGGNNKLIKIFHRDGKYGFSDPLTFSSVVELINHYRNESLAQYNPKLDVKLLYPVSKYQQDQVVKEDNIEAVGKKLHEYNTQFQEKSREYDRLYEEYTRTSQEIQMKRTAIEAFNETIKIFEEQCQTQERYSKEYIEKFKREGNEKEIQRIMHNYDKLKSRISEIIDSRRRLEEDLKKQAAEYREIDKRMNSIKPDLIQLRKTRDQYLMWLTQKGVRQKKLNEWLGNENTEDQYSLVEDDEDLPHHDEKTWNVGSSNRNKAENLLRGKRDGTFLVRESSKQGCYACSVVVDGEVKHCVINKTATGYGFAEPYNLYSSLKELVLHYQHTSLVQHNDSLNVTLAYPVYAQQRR
PI3-kinase p110-alpha/p85-alpha, sequence (P42336 whole entry): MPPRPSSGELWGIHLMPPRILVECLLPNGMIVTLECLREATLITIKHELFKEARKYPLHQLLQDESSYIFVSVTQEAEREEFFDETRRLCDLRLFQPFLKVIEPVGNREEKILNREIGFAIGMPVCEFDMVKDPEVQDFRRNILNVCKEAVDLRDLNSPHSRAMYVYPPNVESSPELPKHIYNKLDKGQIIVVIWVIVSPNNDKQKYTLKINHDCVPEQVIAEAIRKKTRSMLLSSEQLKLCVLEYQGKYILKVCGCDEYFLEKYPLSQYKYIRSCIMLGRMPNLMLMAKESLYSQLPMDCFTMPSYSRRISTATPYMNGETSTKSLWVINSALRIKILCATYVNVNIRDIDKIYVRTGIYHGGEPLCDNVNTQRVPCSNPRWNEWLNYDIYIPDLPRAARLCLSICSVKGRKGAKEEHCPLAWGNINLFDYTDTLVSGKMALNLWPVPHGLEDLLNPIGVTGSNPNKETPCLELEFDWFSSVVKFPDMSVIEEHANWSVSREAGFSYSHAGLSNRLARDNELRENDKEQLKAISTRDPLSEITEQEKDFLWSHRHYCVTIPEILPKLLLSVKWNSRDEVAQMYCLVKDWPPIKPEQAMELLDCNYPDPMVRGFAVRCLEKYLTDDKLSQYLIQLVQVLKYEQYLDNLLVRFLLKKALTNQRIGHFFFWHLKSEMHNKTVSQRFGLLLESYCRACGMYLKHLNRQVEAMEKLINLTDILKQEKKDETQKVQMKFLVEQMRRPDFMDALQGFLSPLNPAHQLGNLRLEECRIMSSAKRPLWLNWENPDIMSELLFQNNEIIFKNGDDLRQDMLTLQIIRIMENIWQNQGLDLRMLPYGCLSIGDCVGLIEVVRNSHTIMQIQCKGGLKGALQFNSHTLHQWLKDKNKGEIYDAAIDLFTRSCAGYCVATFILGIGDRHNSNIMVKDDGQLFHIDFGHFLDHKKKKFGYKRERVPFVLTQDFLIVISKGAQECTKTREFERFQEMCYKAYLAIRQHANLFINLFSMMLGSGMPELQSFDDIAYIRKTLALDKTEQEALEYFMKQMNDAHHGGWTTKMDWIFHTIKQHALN

Homo sapiens [2] = species on record: Homo sapiens; assay: Selectivity ratio of IC50 for His-tagged recombinant human full length PI3K p110alpha/p85alpha to IC50 for His-tagged recombinant human PI3K p110delta/p85alpha
Homo sapiens [3] = species on record: Homo sapiens; assay: Selectivity ratio of IC50 for His-tagged recombinant human full length PI3K p110gamma to IC50 for His-tagged recombinant human PI3K p110delta/p85alpha
SU-DHL-6 = assay: Growth inhibition of human SU-DHL6 cells incubated for 72 hrs by CellTiter-Glo assay; format: functional; settings: SU-DHL-6, 72 h
Summary of the method: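 SU-DHL-6 cells were seeded at 1 × 10^4 per well and exposed to compound or medium alone for 72 h. Viability was measured by CellTiter-Glo luminescence, and GI50 was derived by curve fitting.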

[4] = molecular target: PI3-kinase p110-delta/p85-alpha (Homo sapiens, UniProt O00329); assay: Inhibition of His-tagged recombinant human PI3K p110delta/p85alpha using lipid substrate incubated for 2 hrs by ADP-Glo assay; format: protein-complex assay
PI3-kinase p110-delta/p85-alpha, sequence (P27986 whole entry, canonical isoform): as the sequence (P27986 whole entry) above
PI3-kinase p110-delta/p85-alpha, sequence (O00329 whole entry, canonical isoform): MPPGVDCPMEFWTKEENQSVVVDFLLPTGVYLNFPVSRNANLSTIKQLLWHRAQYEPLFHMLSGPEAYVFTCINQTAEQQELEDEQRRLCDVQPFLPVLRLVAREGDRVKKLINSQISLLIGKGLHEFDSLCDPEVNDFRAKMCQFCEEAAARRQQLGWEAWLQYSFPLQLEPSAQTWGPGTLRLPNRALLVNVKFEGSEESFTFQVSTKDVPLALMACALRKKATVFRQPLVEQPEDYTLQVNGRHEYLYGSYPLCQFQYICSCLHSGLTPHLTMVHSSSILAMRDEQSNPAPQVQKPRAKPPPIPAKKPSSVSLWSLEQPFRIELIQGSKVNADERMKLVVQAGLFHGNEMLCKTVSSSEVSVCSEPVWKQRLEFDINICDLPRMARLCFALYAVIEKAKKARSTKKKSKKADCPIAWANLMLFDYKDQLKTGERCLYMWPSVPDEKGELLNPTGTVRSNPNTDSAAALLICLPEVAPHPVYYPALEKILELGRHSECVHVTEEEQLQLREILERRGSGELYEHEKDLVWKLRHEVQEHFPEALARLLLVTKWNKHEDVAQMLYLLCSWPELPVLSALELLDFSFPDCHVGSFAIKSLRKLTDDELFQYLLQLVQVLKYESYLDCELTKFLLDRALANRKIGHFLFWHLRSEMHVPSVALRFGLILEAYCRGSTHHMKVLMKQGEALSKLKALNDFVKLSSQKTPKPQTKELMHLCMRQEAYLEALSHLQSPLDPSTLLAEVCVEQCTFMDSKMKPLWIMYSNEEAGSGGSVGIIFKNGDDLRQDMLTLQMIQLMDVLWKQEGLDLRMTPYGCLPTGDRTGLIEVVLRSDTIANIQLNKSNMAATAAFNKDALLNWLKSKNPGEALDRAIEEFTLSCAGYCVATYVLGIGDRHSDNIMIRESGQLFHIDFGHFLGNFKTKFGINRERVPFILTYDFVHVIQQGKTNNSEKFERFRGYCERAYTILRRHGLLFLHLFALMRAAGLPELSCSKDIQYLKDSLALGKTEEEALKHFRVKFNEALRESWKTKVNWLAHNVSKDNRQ

[5] = molecular target: Phosphatidylinositol 4,5-bisphosphate 3-kinase catalytic subunit gamma isoform (Homo sapiens, UniProt P48736); assay: Inhibition of His-tagged recombinant human full length PI3K p110gamma expressed in baculovirus expression system using lipid substrate incubated for 2 hrs by ADP-Glo assay
Phosphatidylinositol 4,5-bisphosphate 3-kinase catalytic subunit gamma isoform, sequence (P48736 whole entry, canonical isoform): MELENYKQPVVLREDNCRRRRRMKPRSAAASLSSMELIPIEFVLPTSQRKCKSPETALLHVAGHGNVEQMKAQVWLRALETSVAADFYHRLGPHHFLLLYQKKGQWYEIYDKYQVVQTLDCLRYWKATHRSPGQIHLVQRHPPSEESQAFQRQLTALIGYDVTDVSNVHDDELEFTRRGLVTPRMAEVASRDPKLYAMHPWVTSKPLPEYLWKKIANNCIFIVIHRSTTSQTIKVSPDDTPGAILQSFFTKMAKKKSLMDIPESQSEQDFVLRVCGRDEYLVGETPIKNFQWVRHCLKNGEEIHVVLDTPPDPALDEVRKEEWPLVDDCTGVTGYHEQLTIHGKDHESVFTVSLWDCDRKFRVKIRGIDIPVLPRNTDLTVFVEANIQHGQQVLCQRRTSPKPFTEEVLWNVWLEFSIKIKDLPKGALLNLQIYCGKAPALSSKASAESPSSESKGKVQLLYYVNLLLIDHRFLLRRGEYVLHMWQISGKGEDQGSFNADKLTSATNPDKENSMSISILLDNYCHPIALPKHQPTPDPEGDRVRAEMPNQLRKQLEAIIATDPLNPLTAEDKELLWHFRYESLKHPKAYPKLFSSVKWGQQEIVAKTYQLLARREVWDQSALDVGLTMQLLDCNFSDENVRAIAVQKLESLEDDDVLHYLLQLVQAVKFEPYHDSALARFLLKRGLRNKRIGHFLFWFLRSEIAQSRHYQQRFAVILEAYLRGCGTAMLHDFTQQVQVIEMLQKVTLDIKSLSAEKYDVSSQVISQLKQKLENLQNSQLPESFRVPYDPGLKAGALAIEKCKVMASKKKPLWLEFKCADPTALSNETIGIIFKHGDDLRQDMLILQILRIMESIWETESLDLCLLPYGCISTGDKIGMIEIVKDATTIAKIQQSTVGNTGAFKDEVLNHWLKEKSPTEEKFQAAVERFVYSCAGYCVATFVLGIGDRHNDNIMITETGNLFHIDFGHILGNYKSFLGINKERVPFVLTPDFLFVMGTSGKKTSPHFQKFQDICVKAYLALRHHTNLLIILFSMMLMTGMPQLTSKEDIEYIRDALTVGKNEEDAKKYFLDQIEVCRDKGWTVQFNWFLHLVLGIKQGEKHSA

Homo sapiens [6] = species on record: Homo sapiens; assay: Selectivity ratio of IC50 for His6-tagged recombinant full length human N-terminal PI3Kbeta to IC50 for His-tagged recombinant human PI3K p110delta/p85alpha
[7] = molecular target: Phosphatidylinositol 4,5-bisphosphate 3-kinase catalytic subunit beta isoform (Homo sapiens, UniProt P42338); assay: Inhibition of His6-tagged recombinant full length human N-terminal PI3Kbeta expressed in baculovirus infected Sf21 cells using lipid substrate incubated for 2 hrs by ADP-Glo assay
Phosphatidylinositol 4,5-bisphosphate 3-kinase catalytic subunit beta isoform, sequence (P42338 whole entry, canonical isoform): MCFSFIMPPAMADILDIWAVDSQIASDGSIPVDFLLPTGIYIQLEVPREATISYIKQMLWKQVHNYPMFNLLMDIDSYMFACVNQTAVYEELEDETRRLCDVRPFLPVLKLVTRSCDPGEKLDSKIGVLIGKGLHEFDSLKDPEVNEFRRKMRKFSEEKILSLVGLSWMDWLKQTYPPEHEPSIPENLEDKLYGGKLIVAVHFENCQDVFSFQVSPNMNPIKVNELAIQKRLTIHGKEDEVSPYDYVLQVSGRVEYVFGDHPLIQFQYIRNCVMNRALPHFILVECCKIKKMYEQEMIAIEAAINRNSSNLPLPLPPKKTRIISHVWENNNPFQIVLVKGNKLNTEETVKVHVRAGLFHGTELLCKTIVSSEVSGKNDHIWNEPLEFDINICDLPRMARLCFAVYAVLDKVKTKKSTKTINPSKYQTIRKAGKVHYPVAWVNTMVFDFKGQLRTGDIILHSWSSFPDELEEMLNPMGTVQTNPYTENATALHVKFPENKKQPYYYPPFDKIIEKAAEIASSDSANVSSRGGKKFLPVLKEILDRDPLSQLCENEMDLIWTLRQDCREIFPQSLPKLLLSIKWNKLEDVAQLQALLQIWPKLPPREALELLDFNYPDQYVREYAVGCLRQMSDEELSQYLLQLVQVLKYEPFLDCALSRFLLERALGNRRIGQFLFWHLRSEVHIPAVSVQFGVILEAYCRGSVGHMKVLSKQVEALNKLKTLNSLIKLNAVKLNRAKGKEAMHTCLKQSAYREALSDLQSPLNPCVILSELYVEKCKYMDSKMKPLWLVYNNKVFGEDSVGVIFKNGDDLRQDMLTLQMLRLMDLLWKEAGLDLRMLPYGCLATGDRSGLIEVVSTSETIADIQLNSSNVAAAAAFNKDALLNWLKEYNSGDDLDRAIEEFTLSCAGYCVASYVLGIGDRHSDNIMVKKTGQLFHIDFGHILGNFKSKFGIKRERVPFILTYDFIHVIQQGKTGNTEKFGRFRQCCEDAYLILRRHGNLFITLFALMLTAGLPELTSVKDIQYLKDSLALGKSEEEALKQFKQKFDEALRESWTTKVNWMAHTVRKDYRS

[8] = Volume of distribution at steady state in Sprague-Dawley rat at 2 mg/kg, iv by LC/MS/MS analysis; format: ADME, organism-based; settings: in vivo, read-out: Vdss
Summary of the method: (§1)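 Male SD rats, three per group, dosed iv at 2 mg/kg or orally at 10 mg/kg. iv dose was a 0.4 mg/mL solution in 5% DMSO/10% Solutol/10% EtOH/75% saline. Oral dose was a 1 mg/mL suspension in 2% DMSO/98% MC (0.5%). Terminal orbital blood was taken into EDTA-2K under isoflurane at set time points. Plasma levels were measured by LC/MS/MS.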

[9] = AUC (0 to t) in Sprague-Dawley rat at 2 mg/kg, iv by LC/MS/MS analysis; format: ADME, organism-based; settings: in vivo; summary of the method: as §1
[10] = Oral bioavailability in Sprague-Dawley rat at 10 mg/kg by LC/MS/MS analysis; format: ADME, organism-based; settings: in vivo; summary of the method: as §1
[11] = AUC (0 to t) in Sprague-Dawley rat at 10 mg/kg, po by LC/MS/MS analysis; format: ADME, organism-based; settings: in vivo; summary of the method: as §1
[12] = Half life in Sprague-Dawley rat at 10 mg/kg, po by LC/MS/MS analysis; format: ADME, organism-based; settings: in vivo; summary of the method: as §1
[13] = Cmax in Sprague-Dawley rat at 10 mg/kg, po by LC/MS/MS analysis; format: ADME, organism-based; set-up: dose 10 mg/kg, route oral; settings: in vivo; summary of the method: as §1
[14] = Clearance in Sprague-Dawley rat at 2 mg/kg, iv by LC/MS/MS analysis; format: ADME, organism-based; settings: in vivo
[15] = Half life in Sprague-Dawley rat at 2 mg/kg, iv by LC/MS/MS analysis; format: ADME, organism-based; settings: in vivo; summary of the method: as §1

C[C@@H](Nc1ncnc(N)c1C#N)C1=Nc2cccc(Cl)c2S(=O)(=O)N1c1ccccc1
IC50 [1]: > 5000 nM
Ratio IC50 (Homo sapiens [2]): > 714
Ratio IC50 (Homo sapiens [3]): 16
GI50 (SU-DHL-6): 70.3 nM
IC50 [4]: 7 nM
IC50 [5]: 112 nM
Ratio IC50 (Homo sapiens [6]): 24
IC50 [7]: 169 nM

CCC(Nc1ncnc2[nH]cnc12)C1=Nc2cccc(Cl)c2S(=O)(=O)N1c1ccccc1 (stereo not drawn)
GI50 (SU-DHL-6): 2190 nM
IC50 [4]: 81 nM

CC(Nc1ncnc2[nH]cnc12)C1=Nc2ccccc2S(=O)(=O)N1c1ccccc1 (stereo not drawn)
IC50 [4]: 344 nM

CC(C1=Nc2ccccc2S(=O)(=O)N1c1ccccc1)n1cnc2c(N)ncnc21 (stereo not drawn)
GI50 (SU-DHL-6): 23100 nM
IC50 [4]: 68 nM

CCC(C1=Nc2ccccc2S(=O)(=O)N1c1ccc(OC(F)(F)F)cc1)n1cnc2c(N)ncnc21 (stereo not drawn)
IC50 [4]: > 3000 nM

CC(Nc1ncnc2[nH]cnc12)C1=Nc2ccccc2S(=O)(=O)N1c1ccc(F)cc1 (stereo not drawn)
IC50 [4]: 2000 nM

C[C@H](Nc1ncnc(N)c1C#N)C1=Nc2cccc(Cl)c2S(=O)(=O)N1c1ccccc1
IC50 [1]: 996 nM
Ratio IC50 (Homo sapiens [2]): > 3110
Ratio IC50 (Homo sapiens [3]): > 313
GI50 (SU-DHL-6): 15.9 nM
IC50 [4]: < 0.32 nM
IC50 [5]: 100 nM
Ratio IC50 (Homo sapiens [6]): > 172
IC50 [7]: 55 nM

CCC(C1=Nc2ccccc2S(=O)(=O)N1c1ccc(F)cc1)n1cnc2c(N)ncnc21 (stereo not drawn)
IC50 [4]: > 3000 nM

CCC(Nc1ncnc2[nH]cnc12)C1=Nc2ccccc2S(=O)(=O)N1c1cccc(C(F)(F)F)c1 (stereo not drawn)
IC50 [4]: > 3000 nM

CC(Nc1nc(F)nc2[nH]cnc12)C1=Nc2ccccc2S(=O)(=O)N1c1ccccc1 (stereo not drawn)
GI50 (SU-DHL-6): 4690 nM
IC50 [4]: 92 nM

CC(C1=Nc2ccccc2S(=O)(=O)N1c1ccc(F)cc1)n1cnc2c(N)ncnc21 (stereo not drawn)
IC50 [4]: 628 nM

CC(C1=Nc2ccccc2S(=O)(=O)N1c1cccnc1)n1cnc2c(N)ncnc21 (stereo not drawn)
IC50 [4]: 623 nM

CC(Nc1ncnc2[nH]cnc12)C1=Nc2ccccc2S(=O)(=O)N1c1cccnc1 (stereo not drawn)
IC50 [4]: 921 nM

CC(Nc1ncnc(N)c1C#N)C1=Nc2cccc(Cl)c2S(=O)(=O)N1c1ccccc1 (stereo not drawn)
GI50 (SU-DHL-6): 187 nM
IC50 [4]: 3.2 nM

CCC(Nc1ncnc(N)c1C#N)C1=Nc2cccc(Cl)c2S(=O)(=O)N1c1ccccc1 (stereo not drawn)
GI50 (SU-DHL-6): 1680 nM
IC50 [4]: 12 nM

C[C@H](Nc1ncnc2[nH]cnc12)C1=Nc2cccc(Cl)c2S(=O)(=O)N1c1ccccc1
IC50 [1]: 3640 nM
Vd [8]: 0.853 L/kg
Ratio IC50 (Homo sapiens [2]): 791
Ratio IC50 (Homo sapiens [3]): 34
GI50 (SU-DHL-6): 33.2 nM
IC50 [4]: 4.6 nM
IC50 [5]: 156 nM
AUC(0-t) [9]: 1400 ng·h/mL
Ratio IC50 (Homo sapiens [6]): 167
IC50 [7]: 766 nM
bioavailability [10]: 29.2%
AUC(0-t) [11]: 2010 ng·h/mL
half-life [12]: 72 min
Cmax [13]: 643 ng/mL
clearance [14]: 25.8 mL/min/kg
half-life [15]: 31.1 min

CCC(Nc1ncnc2[nH]cnc12)C1=Nc2ccccc2S(=O)(=O)N1c1ccc(OC)c(OC)c1 (stereo not drawn)
IC50 [4]: > 3000 nM

C[C@@H](Nc1ncnc2[nH]cnc12)C1=Nc2cccc(Cl)c2S(=O)(=O)N1c1ccccc1
IC50 [1]: > 5000 nM
Ratio IC50 (Homo sapiens [2]): > 81
Ratio IC50 (Homo sapiens [3]): 31
GI50 (SU-DHL-6): 190 nM
IC50 [4]: 62 nM
IC50 [5]: 1910 nM
Ratio IC50 (Homo sapiens [6]): 64
IC50 [7]: 3990 nM

CCC(Nc1ncnc2[nH]cnc12)C1=Nc2ccccc2S(=O)(=O)N1c1ccc(OC(F)(F)F)cc1 (stereo not drawn)
IC50 [4]: > 3000 nM

CC(Nc1ncnc2[nH]cnc12)C1=Nc2ccccc2S(=O)(=O)N1c1cccc(C(F)(F)F)c1 (stereo not drawn)
IC50 [4]: > 3000 nM

CCC(Nc1ncnc2[nH]cnc12)C1=Nc2cccc(F)c2S(=O)(=O)N1c1ccccc1 (stereo not drawn)
IC50 [4]: > 3000 nM

CC(Nc1ncnc2[nH]cnc12)C1=Nc2cccc(Cl)c2S(=O)(=O)N1c1ccccc1 (stereo not drawn)
GI50 (SU-DHL-6): 770 nM
IC50 [4]: 9.8 nM

CCC(Nc1ncnc(N)c1C#N)C1=Nc2cccc(F)c2S(=O)(=O)N1c1ccccc1 (stereo not drawn)
GI50 (SU-DHL-6): 10500 nM
IC50 [4]: 141 nM

CCC(Nc1nc(F)nc2[nH]cnc12)C1=Nc2cccc(F)c2S(=O)(=O)N1c1ccccc1 (stereo not drawn)
IC50 [4]: 383 nM

CC(=O)O[C@H]1C(=O)[C@@]2(C)[C@H]([C@H](OC(=O)c3ccccc3)[C@]3(O)C[C@H](OC(=O)[C@H](O)[C@@H](NC(=O)c4ccccc4)c4ccccc4)C(C)=C1C3(C)C)[C@]1(OC(C)=O)CO[C@@H]1C[C@@H]2O [PACLITAXEL]
GI50 (SU-DHL-6): 1.9 nM

CC[C@H](Nc1ncnc2[nH]cnc12)c1nc2cccc(F)c2c(=O)n1-c1ccccc1 [IDELALISIB]
Vd [8]: 0.884 L/kg
GI50 (SU-DHL-6): 124 nM
AUC(0-t) [9]: 1400 ng·h/mL
bioavailability [10]: 45.8%
AUC(0-t) [11]: 3190 ng·h/mL
half-life [12]: 61.8 min
Cmax [13]: 2320 ng/mL
half-life [15]: 31.1 min

CC(Nc1ncnc(N)c1C#N)C1=Nc2ccccc2S(=O)(=O)N1c1ccccc1 (stereo not drawn)
GI50 (SU-DHL-6): 3500 nM
IC50 [4]: 15 nM

CC(C1=Nc2cccc(F)c2S(=O)(=O)N1c1ccccc1)n1cnc2c(N)ncnc21 (stereo not drawn)
GI50 (SU-DHL-6): 7200 nM
IC50 [4]: 54 nM

CC(Nc1nc(Cl)nc2[nH]cnc12)C1=Nc2ccccc2S(=O)(=O)N1c1ccccc1 (stereo not drawn)
IC50 [4]: 1200 nM

CC(Nc1ncnc(N)c1C#N)C1=Nc2cccc(F)c2S(=O)(=O)N1c1ccccc1 (stereo not drawn)
GI50 (SU-DHL-6): 1220 nM
IC50 [4]: 35 nM
